Measurements as given in ChEMBL document CHEMBL3808295, “Discovery of enantioselectivity of urea inhibitors of soluble epoxide hydrolase” (Eur J Med Chem, 2016).

Legend:
[1] = molecular target: T1, Epoxide hydrolase 1 (Homo sapiens) (UniProt P07099); experiment: Inhibition of microsomal epoxide hydrolase in pooled human liver microsomes assessed as enzyme activity using styrene oxide as substrate at 10 uM incubated for 10 mins by UV-HPLC analysis relative to control; parameters: scale not given: the % may be the effect or the level left
T1 sequence (whole entry): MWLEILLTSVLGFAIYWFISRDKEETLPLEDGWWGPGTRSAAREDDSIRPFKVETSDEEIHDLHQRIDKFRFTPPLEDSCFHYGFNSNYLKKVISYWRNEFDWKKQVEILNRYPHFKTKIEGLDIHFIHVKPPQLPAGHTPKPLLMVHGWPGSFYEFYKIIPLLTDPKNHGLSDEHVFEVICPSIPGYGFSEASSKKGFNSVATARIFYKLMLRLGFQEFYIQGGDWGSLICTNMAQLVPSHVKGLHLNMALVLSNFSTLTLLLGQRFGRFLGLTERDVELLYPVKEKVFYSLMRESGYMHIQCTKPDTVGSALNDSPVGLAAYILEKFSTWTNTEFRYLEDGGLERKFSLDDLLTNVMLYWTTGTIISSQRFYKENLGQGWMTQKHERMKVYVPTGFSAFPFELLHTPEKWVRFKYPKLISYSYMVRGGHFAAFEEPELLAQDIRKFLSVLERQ
Outline: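 Pooled human liver microsomes (0.2 mg/mL) incubated with styrene oxide (25 μM) and 10 μM test compound in 0.1 M Tris-HCl pH 9.0 at 37°C for 10 min; quenched with n-hexane, centrifuged, supernatant analysed by UV-HPLC (C18, 30°C, 40% methanol). Activity from styrene glycol formed, as percentage of control; valpromide positive control.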

[2] = molecular target: T2, Bifunctional epoxide hydrolase 2 (Homo sapiens, UniProt P34913); experiment: Inhibition of soluble epoxide hydrolase (unknown origin) using 14,15-EET as substrate incubated for 20 mins by LC-MS/MS analysis
T2 sequence (P34913 whole entry): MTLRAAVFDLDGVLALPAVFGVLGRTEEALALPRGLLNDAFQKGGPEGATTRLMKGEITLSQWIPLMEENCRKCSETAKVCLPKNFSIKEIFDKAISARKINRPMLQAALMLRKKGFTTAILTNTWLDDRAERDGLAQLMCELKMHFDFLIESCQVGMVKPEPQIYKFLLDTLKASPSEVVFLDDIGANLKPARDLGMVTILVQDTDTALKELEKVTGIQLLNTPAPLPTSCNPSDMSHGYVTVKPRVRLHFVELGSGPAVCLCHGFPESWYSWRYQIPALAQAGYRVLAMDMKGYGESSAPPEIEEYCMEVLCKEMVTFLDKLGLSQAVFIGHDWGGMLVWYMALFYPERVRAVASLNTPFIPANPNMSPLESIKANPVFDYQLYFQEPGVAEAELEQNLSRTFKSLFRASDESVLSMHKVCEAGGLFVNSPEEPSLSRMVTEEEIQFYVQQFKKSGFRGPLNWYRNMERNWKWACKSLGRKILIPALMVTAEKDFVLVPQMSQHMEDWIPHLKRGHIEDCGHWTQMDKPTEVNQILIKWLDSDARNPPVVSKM

O=C(NCCCc1ccccc1)NCc1ccccc1
Activity [1]: 105% | IC50 [2]: 3260 nM

O=C(NCCCc1ccccc1)N[C@H](CO)c1ccccc1
Activity [1]: 107% | IC50 [2]: 20000 nM

O=C(NCCCc1ccccc1)N[C@H]1CCCc2ccccc21
Activity [1]: 106% | IC50 [2]: 13 nM

CC[C@@H](NC(=O)NCCCc1ccccc1)c1ccccc1
Activity [1]: 103% | IC50 [2]: 4500 nM

CCCC(CCC)C(N)=O
Activity [1]: 50.9%

C[C@@H](NC(=O)NCCCc1ccccc1)C1CCCCC1
Activity [1]: 103% | IC50 [2]: 302 nM

C[C@H](NC(=O)NCCCc1ccccc1)c1cccc2ccccc12
Activity [1]: 102% | IC50 [2]: 43 nM

CC[C@H](C)NC(=O)NCCCc1ccccc1
Activity [1]: 101% | IC50 [2]: 63 nM

O=C(NCCCc1ccccc1)N[C@H]1CCc2ccccc21
Activity [1]: 112% | IC50 [2]: 65 nM

O=C(NCCCc1ccccc1)N[C@@H]1CCCc2ccccc21
Activity [1]: 106% | IC50 [2]: 13 nM

CC[C@H](NC(=O)NCCCc1ccccc1)c1ccccc1
Activity [1]: 106% | IC50 [2]: 36 nM

O=C(NCCCc1ccccc1)N[C@@H]1CCc2ccccc21
Activity [1]: 110% | IC50 [2]: 22 nM

C[C@H](NC(=O)NCCCc1ccccc1)C1CCCCC1
Activity [1]: 99.4% | IC50 [2]: 182 nM

O=C(NCCCc1ccccc1)N1CCC[C@@H]1c1ccccc1
Activity [1]: 101% | IC50 [2]: 1510 nM

C[C@H](NC(=O)NCCCc1ccc(S(N)(=O)=O)cc1)c1ccccc1
Activity [1]: 99.9% | IC50 [2]: 22 nM

C[C@H](NC(=O)NCCCc1ccccc1)c1ccccc1
Activity [1]: 84.6% | IC50 [2]: 44 nM

C[C@@H](NC(=O)NCCCc1ccccc1)c1ccccc1
Activity [1]: 102% | IC50 [2]: 1730 nM

O=C(NCCCc1ccccc1)N[C@@H](CO)c1ccccc1
Activity [1]: 102% | IC50 [2]: 2740 nM

C[C@@H](NC(=O)NCCCc1ccc(S(N)(=O)=O)cc1)c1ccccc1
Activity [1]: 101% | IC50 [2]: 2030 nM

O=C(NCCCc1ccccc1)N1CCC[C@H]1c1ccccc1
Activity [1]: 99.8% | IC50 [2]: 332 nM

C[C@@H](NC(=O)NCCCc1ccccc1)c1cccc2ccccc12
Activity [1]: 98.7% | IC50 [2]: 364 nM

CCC(C)NC(=O)NCCCc1ccccc1 (racemic)
Activity [1]: 102% | IC50 [2]: 650 nM
